# Data: the M2OR odorant receptor database
# What was measured:
# Conditions in all cases: stereoisomer not certain
# [1] = target: T1, UniProt Q8VF24
# T1 sequence (whole entry): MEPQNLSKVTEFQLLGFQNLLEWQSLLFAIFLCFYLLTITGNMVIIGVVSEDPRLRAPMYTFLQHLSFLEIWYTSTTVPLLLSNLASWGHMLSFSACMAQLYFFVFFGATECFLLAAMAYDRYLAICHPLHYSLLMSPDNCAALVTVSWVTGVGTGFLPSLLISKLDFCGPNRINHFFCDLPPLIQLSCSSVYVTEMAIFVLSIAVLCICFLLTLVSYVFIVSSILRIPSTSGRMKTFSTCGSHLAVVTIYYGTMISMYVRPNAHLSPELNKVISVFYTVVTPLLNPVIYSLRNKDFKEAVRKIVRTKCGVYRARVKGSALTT
# How it was run: (§1)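 Assay methods differ from source to source, frequently being transient luciferase assays in mammalian cell lines. For each receptor–molecule pair, the label responsive (active) applies when the original authors judged the measured signal statistically different from baseline, and non-responsive (inactive) applies otherwise.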
# [2] = target: T2, UniProt Q8VF43
# T2 sequence (whole entry): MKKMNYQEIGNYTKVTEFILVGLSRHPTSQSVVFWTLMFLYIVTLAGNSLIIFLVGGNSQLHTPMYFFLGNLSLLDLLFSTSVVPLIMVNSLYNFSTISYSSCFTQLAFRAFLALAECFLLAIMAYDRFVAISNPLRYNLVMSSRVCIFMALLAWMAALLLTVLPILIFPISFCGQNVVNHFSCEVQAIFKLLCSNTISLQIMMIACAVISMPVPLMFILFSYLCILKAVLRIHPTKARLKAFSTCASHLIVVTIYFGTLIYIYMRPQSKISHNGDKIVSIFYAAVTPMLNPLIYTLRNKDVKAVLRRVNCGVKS
# How it was run: as §1
# [3] = target: T3, UniProt Q8VF44
# T3 sequence (whole entry): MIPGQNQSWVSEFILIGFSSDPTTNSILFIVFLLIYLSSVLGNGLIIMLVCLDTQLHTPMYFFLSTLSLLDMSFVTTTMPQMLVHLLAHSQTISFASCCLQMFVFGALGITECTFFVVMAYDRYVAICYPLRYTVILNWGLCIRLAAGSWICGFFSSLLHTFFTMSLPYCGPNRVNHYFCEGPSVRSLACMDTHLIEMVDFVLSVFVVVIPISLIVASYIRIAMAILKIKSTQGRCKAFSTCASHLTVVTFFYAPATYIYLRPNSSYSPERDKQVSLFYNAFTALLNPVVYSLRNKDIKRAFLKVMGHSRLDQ
# How it was run: as §1
# [4] = target: T4, UniProt Q8VF52
# T4 sequence (whole entry): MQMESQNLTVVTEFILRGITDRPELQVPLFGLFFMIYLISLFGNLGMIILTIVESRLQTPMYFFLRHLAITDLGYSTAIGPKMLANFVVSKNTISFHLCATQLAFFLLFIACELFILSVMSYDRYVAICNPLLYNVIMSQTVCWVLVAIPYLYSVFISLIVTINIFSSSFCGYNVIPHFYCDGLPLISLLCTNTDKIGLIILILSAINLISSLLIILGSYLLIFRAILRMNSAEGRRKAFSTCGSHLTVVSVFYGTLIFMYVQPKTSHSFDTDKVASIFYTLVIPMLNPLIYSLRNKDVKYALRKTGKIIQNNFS
# How it was run: as §1
# [5] = target: T5, UniProt Q8VFG6
# T5 sequence (whole entry): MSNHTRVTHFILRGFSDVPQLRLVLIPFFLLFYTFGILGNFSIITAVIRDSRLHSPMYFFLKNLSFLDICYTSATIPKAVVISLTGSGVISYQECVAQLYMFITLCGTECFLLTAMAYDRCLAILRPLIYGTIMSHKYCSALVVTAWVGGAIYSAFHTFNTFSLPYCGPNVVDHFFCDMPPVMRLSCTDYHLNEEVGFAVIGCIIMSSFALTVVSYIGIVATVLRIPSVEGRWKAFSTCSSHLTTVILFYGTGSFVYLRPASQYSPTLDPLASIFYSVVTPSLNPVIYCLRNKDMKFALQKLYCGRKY
# How it was run: as §1
# [6] = target: T6, UniProt Q8VFM8
# T6 sequence (whole entry): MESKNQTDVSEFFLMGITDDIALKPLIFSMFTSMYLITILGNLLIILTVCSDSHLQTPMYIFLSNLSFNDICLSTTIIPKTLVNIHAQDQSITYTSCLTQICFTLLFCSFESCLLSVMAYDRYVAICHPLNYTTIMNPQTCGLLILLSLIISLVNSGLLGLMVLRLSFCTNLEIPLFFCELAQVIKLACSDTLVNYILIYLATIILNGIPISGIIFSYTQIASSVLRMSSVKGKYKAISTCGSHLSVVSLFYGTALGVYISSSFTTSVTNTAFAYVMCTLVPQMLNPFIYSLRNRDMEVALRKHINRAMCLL
# How it was run: as §1
# [7] = target: T7, UniProt Q8VFP5
# T7 sequence (whole entry): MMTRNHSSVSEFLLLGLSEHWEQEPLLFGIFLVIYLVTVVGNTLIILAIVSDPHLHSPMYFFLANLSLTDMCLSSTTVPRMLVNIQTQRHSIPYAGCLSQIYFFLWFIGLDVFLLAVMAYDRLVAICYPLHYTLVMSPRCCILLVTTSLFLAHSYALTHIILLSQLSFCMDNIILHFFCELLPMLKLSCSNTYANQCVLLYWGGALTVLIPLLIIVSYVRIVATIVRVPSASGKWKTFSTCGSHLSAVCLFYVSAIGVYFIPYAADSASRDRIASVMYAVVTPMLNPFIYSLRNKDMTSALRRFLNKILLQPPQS
# How it was run: as §1
# [8] = target: T8, UniProt Q8VFZ6
# T8 sequence (whole entry): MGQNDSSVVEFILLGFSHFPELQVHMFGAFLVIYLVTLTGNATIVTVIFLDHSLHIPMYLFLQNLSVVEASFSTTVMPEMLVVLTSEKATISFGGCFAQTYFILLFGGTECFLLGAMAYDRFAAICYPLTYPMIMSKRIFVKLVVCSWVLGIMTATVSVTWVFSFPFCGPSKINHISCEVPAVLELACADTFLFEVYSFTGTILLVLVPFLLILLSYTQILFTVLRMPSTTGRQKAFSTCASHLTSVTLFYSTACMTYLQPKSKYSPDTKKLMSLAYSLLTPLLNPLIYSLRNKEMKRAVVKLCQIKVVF
# How it was run: as §1
# [9] = target: T9, UniProt Q8VG01
# T9 sequence (whole entry): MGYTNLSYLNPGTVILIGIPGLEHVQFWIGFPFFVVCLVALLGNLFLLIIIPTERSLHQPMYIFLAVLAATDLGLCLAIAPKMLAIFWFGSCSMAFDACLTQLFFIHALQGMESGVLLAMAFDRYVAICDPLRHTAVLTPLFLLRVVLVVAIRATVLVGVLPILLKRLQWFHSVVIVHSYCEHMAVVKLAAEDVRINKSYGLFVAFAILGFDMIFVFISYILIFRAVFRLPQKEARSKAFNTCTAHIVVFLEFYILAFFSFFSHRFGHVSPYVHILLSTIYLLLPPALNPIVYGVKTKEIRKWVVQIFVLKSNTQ
# How it was run: as §1
# [10] = target: T10, UniProt Q8VG22
# T10 sequence (whole entry): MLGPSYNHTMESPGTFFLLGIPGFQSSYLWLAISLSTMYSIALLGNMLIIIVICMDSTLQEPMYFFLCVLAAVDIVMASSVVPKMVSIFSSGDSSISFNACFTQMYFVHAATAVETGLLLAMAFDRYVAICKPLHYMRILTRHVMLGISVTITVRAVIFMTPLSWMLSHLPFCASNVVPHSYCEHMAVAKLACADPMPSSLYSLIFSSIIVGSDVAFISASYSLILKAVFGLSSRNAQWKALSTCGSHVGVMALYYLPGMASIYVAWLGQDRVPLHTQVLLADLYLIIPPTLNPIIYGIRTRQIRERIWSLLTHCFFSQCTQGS
# How it was run: as §1
# [11] = target: UniProt Q8VF06
# How it was run: as §1
# [12] = target: UniProt Q8VG26
# How it was run: as §1
# Sequence of UniProt Q8VG26 (Q8VG26 as listed by the source): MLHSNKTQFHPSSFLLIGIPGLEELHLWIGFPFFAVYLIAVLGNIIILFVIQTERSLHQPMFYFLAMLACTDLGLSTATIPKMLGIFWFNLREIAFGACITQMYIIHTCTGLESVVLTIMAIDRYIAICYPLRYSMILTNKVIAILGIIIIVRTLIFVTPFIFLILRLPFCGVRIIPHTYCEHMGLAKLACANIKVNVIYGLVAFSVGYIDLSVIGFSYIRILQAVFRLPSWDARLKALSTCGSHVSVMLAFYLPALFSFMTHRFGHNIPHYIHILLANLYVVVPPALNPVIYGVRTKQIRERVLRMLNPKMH
# Sequence of UniProt Q8VF06 (Q8VF06 as listed by the source): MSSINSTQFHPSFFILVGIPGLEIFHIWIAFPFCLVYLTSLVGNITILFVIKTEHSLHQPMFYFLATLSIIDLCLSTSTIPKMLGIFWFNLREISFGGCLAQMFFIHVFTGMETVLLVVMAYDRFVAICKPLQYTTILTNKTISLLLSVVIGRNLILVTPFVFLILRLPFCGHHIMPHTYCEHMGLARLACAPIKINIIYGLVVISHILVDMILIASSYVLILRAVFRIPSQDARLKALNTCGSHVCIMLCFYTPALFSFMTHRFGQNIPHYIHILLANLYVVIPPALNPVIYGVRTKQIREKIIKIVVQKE
Compound,odorant receptor agonist call [1],odorant receptor agonist call [2],odorant receptor agonist call [3],odorant receptor agonist call [4],odorant receptor agonist call [5],odorant receptor agonist call [6],odorant receptor agonist call [7],odorant receptor agonist call [8],odorant receptor agonist call [9],odorant receptor agonist call [10],odorant receptor agonist call [11],odorant receptor agonist call [12]
CCCCCCOC(C)=O,inactive,inactive,inactive,inactive,inactive,inactive,inactive,inactive,inactive,inactive,,
CCCCC(=O)O,inactive,inactive,inactive,inactive,inactive,inactive,inactive,inactive,inactive,inactive,inactive,inactive
CC12CCC(CC1=O)C2(C)C (stereo unspecified),active,inactive,inactive,active,inactive,inactive,inactive,inactive,inactive,inactive,,
CCCCCCCCCCO,inactive,inactive,inactive,inactive,inactive,inactive,inactive,inactive,inactive,inactive,,
O=C(O)CCCCCCCCCCCBr,,,,,,,,,,,active,
CCCCCCCCCCCO,,inactive,,inactive,,inactive,inactive,,inactive,,active,
O=C1Cc2ccccc2O1,inactive,inactive,active,inactive,inactive,inactive,inactive,inactive,inactive,active,,
CCCCCCCCCO,inactive,inactive,inactive,inactive,inactive,inactive,inactive,inactive,inactive,inactive,inactive,inactive
CCCCCCCCO,inactive,inactive,inactive,inactive,inactive,inactive,inactive,active,inactive,inactive,inactive,inactive
O=C(c1ccccc1)c1ccccc1,inactive,inactive,active,inactive,inactive,inactive,inactive,inactive,inactive,inactive,,
CC(=O)OCc1ccccc1,inactive,inactive,inactive,inactive,inactive,inactive,inactive,inactive,inactive,active,,
CC(C)=CCCC(C)=CCO,inactive,inactive,inactive,inactive,inactive,inactive,inactive,active,inactive,inactive,,
CCCCOC(=O)CCC,,,,,,,,,,,inactive,inactive
O=C(O)CCCCCCCCCC(=O)O,,,,,,,,,,,inactive,
CCC(=O)C(=O)CC,inactive,inactive,inactive,inactive,inactive,inactive,inactive,inactive,inactive,active,,
CC(=O)C1(C)CC2=C(CCCC2(C)C)CC1C (stereo unspecified),,inactive,,inactive,,inactive,inactive,,inactive,,,
Cc1ccccc1OC(=O)C(C)C,,inactive,,inactive,,inactive,inactive,,inactive,,,
CCCCCCCCCC=CC=O,,inactive,,inactive,,inactive,inactive,,inactive,,,
CCC(C)c1nccnc1OC (stereo unspecified),,inactive,,inactive,,inactive,inactive,,inactive,,,
COc1cc(C(=O)O)ccc1O,inactive,inactive,inactive,inactive,inactive,inactive,inactive,inactive,inactive,inactive,,
CC(=O)Oc1ccccc1,inactive,inactive,inactive,inactive,inactive,inactive,inactive,inactive,inactive,active,,
COc1nccnc1C,,inactive,,inactive,,inactive,inactive,,inactive,,,
CC(C)=CCCC(C)CCO (stereo unspecified),inactive,inactive,inactive,inactive,inactive,inactive,inactive,inactive,inactive,inactive,,
